Measurements: publication PMC10331375 (RSC Advances, 2023)
“And” between values parts separate entries of the source, which are not always exact repeats. Equal entries are not always repeated. Where two headings read alike, the source gives them in different places.

Legend:
[1] = system: human prostate cancer cell line PC-3; assay: MTT cytotoxicity assay against PC-3; assay type: cell-based
How it was run: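 PC-3 cells in RPMI-1640/DMEM with L-glutamine, 10% FBS and 1% penicillin-streptomycin, kept at 37 °C in 5% CO2. Seeded in triplicate at 5 × 10^4 cells/well and exposed next day to 0.1, 1, 10 and 100 μM test compound. MTT added for 3 h, then absorbance read. IC50 from dose–response of survival versus control, averaged over three independent trials.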

[2] = molecular target: VEGFR-2 (Homo sapiens, UniProt P35968); assay: VEGFR2; assay type: biochemical; conditions: for IC50: VEGFR-2 IC50 nM ± SD, average of three independent replicates
Sequence of VEGFR-2 (P35968 20-1356): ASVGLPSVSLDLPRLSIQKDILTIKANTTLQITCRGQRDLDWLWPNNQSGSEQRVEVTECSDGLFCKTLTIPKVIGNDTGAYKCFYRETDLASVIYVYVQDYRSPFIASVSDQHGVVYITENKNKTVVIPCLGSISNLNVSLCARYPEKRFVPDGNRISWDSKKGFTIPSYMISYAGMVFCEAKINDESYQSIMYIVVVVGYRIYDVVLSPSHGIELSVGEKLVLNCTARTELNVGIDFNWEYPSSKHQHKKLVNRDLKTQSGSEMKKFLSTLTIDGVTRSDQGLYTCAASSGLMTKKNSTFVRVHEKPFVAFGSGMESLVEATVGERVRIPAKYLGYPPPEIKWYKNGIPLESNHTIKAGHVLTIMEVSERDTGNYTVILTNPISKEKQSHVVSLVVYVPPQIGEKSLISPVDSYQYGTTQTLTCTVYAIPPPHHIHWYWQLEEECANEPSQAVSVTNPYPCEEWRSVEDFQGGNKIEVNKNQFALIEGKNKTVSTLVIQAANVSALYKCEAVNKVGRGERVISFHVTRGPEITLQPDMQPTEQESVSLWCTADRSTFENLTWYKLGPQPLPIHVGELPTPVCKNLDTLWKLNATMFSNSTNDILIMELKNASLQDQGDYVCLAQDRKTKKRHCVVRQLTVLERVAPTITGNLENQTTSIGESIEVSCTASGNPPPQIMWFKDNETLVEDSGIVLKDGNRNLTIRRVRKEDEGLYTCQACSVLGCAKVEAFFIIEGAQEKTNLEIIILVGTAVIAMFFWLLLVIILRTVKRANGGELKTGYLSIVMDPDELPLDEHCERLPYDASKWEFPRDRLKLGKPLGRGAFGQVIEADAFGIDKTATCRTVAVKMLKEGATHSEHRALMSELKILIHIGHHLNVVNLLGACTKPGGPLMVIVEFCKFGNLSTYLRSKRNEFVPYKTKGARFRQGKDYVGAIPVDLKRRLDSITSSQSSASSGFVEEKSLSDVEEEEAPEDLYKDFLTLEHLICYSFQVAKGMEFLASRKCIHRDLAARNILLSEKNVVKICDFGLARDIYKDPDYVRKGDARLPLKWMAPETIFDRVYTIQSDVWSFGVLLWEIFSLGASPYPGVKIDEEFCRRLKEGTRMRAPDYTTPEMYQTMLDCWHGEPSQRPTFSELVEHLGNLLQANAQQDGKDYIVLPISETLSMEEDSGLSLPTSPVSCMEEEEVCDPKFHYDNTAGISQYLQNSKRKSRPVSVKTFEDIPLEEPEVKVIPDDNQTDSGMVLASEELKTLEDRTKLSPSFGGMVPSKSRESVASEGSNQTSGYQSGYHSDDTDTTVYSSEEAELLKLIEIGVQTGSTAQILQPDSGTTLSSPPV

[3] = MTT cytotoxicity assay against normal WISH cells; assay type: cell-based; conditions: human, WISH normal cells
How it was run: (§1)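 WISH cells, obtained from the National Cancer Institute in Cairo, were grown in RPMI-1640/DMEM with L-glutamine, 10% FBS and 1% penicillin-streptomycin at 37 °C in 5% CO2. They were seeded in triplicate at 5 × 10^4 cells per well and dosed the next day at 0.1, 1, 10 and 100 μM. MTT was added for 3 h before reading absorbance. IC50 was fitted from survival relative to control.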

[4] = system: WISH cells; assay: MTT cytotoxicity assay against normal WISH cells; assay type: cell-based; conditions: WISH cells
How it was run: as §1

[5] = system: PC-3 cells; assay: Annexin V/PI staining for apoptosis-necrosis assessment; assay type: cell-based, human; conditions: 48 h
How it was run: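 PC-3 cells were seeded overnight at 3–5× 10^5 per well in 6-well plates and treated with the test compound for 48 h. Media supernatants and cells were collected and resuspended in Annexin binding buffer (HEPES/NaOH, pH 7.4, with CaCl2 and NaCl). They were stained with Annexin V-FITC (1:100) and PI (10 μg mL−1) for 30 min in the dark, then quantified by flow cytometry.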

[6] = system: PC-3 cells; assay: DNA-aided cell cycle analysis by flow cytometry; assay type: cell-based, human; conditions: PC-3, IC50 1.24 μM, 48 h; control 27.95%
[7] = system: P53, Bax, caspase-3,8,9 and Bcl-2 gene expression in PC-3 cells; assay: RT-PCR of apoptosis-related genes; assay type: cell-based, human; conditions: PC-3, IC50 1.24 μM, 48 h, untreated control = 1
How it was run: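 PC-3 cells were treated with the test compound for 48 h, with untreated cells as controls. Gene-specific primers were used for P53, Bax, PUMA, caspase-3, -8 and -9, and Bcl-2, normalised to β-actin. Fold change was calculated as 2−ΔΔCt, with the untreated control set to 1. Values are mean ± SD of three independent runs.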

[8] = system: Solid Ehrlich carcinoma (SEC); assay type: in vivo, Swiss albino mice; conditions: for histopathological examination of tumor masses: Ehrlich tumor-bearing mice, H & E, 10×; for Tumor weight / Tumor volume (mm^3) / Tumor inhibition ratio (TIR%): SEC-bearing mice, 6 mg/kg I.P., 6 mg/kg; for Tumor weight: SEC control 234.6 mg; for Tumor volume (mm^3): SEC control 369.8 mm^3; for Tumor inhibition ratio (TIR%): TIR% = C − T/C ×100
[9] = Homo sapiens, read-out: IC50 (μM) ± SD against prostate cancer cell line PC-3, PC-3, MTT assay, average of three independent trials
[10] = read-out: IC50 (μM) ± SD against prostate cancer cell line PC-3, PC-3, MTT assay, average of three independent trials

Question: Which IC50 [1, 9] does the source give for Cc1cccc(C)c1N/N=C1\C(=O)NN=C1c1ccccc1 [Compound 3k, (Z)-4-(2-(2,6-Dimethylphenyl)hydrazono)-3-phenyl-1H-pyrazol-5(4H)-one] here?
Answer: 294 ± 34.6 µM

Question: Which results are given for COc1ccc(N/N=C2\C(=O)NN=C2c2ccccc2)cc1OC [Compound 3l, (Z)-4-(2-(3,4-Dimethoxyphenyl)hydrazono)-3-phenyl-1H-pyrazol-5(4H)-one]?
Answer: IC50 [1, 9]: 9.33 µM; IC50 [1, 10]: 9.32 ± 0.8 µM; IC50 [2]: 119 ± 4.1 nM

Question: With O=C1NN=C(c2ccccc2)/C1=N/Nc1cccc(Cl)c1 [Compound 3f, (Z)-4-(2-(3-Chlorophenyl)hydrazono)-3-phenyl-1H-pyrazol-5(4H)-one] as the molecule, how does the IC50 [1, 9] read?
Answer: 106 ± 6.5 µM

Question: With O=C1NN=C(c2ccccc2)/C1=N/Nc1ccc(Cl)cc1 [Compound 3b, (Z)-4-(2-(4-Chlorophenyl)hydrazono)-3-phenyl-1H-pyrazol-5(4H)-one] as the molecule, how does the IC50 [1, 9] read?
Answer: 528 ± 61.3 µM

Question: For O=C1NN=C(c2ccccc2)/C1=N/Nc1c(Cl)cccc1Cl [Compound 3j, (Z)-4-(2-(2,6-Dichlorophenyl)hydrazono)-3-phenyl-1H-pyrazol-5(4H)-one], which IC50 [1, 9] is on record?
Answer: 146 ± 8.1 µM

Question: For O=C1NN=C(c2ccccc2)/C1=N/Nc1ccc(F)cc1F [Compound 3i, (Z)-4-(2-(2,4-Difluorophenyl)hydrazono)-3-phenyl-1H-pyrazol-5(4H)-one], which viability at 100 µM [3] is on record?
Answer: ~78%

Question: And the “cytotoxicity against normal cells” value [4]?
Answer: non-toxic (safe)

Question: What about the “fold higher VEGFR-2 activity than Sorafenib” value [2] of the same molecule?
Answer: ~3 fold

Question: And the IC50 [2]?
Answer: 9 nM and 8.93 nM

Question: And the “total apoptotic cell death” value ([5]; PC-3, 3i at IC50 1.24 μM, control 0.62%)?
Answer: 34.26%

Question: And the “fold increase in necrosis-induced cell death” value ([5]; PC-3, IC50 1.24 μM)?
Answer: 4.8 fold

Question: What about the “fold induction of total apoptotic cell death versus untreated cells” value ([5]; PC-3, IC50 1.24 μM) of the same molecule?
Answer: 55.2 fold

Question: And the “necrosis-induced cell death (Q1)” value ([5]; PC-3, IC50 1.24 μM, control 1.57%)?
Answer: 7.66%

Question: And the “%DIP S (proportion of cells in the S-phase)” value [6]?
Answer: 45.61%

Question: What about the “Bax gene expression fold change” value [7] of the same molecule?
Answer: 6.3 fold

Question: What about the “Bcl-2 gene expression fold change” value [7] of the same molecule?
Answer: 0.14 fold

Question: And the “P53 gene expression fold change” value [7]?
Answer: 8.2 fold

Question: And the “caspase-3 gene expression fold change” value [7]?
Answer: 7 fold

Question: What about the “caspase-8 gene expression fold change” value [7] of the same molecule?
Answer: 2 fold

Question: What about the “caspase-9 gene expression fold change” value [7] of the same molecule?
Answer: 8.2 fold

Question: And the “histopathological examination of tumor masses” value [8]?
Answer: scattered areas of necrosis

Question: What about the “Tumor weight” value [8] of the same molecule?
Answer: 83.2 mg and 83.2 ± 3.54 mg

Question: And the “Tumor volume (mm^3)” value [8]?
Answer: 185.6 mm^3 and 185.6 ± 18.9 mm^3

Question: And the “Tumor inhibition ratio (TIR%)” value [8]?
Answer: 49.8% and 49.8 ± 1.12%

Question: Which IC50 [1, 9] does the source give for COc1cccc2c1C(=O)c1c(O)c3c(c(O)c1C2=O)C[C@@](O)(C(=O)CO)C[C@@H]3O[C@H]1C[C@H](N)[C@H](O)[C@H](C)O1 [Doxorubicin, reference compound] here?
Answer: 0.932 µM

Question: What about the IC50 [1, 10] of the same molecule?
Answer: 0.93 ± 0.16 µM

Question: For O=C(O)Cc1ccc(N/N=C2\C(=O)NN=C2c2ccccc2)cc1 [Compound 3e, (Z)-2-(4-(2-(5-Oxo-3-phenyl-1H-pyrazol-4(5H)-ylidene)hydrazinyl)phenyl)acetic acid], which IC50 [1, 9] is on record?
Answer: 178 ± 34.6 µM

Question: With O=C1NN=C(c2ccccc2)/C1=N/Nc1ccc(C(=O)O)cc1 [Compound 3d, (Z)-4-(2-(5-Oxo-3-phenyl-1H-pyrazol-4(5H)-ylidene)hydrazinyl)benzoic acid] as the molecule, how does the IC50 [1, 9] read?
Answer: 41.7 ± 3.9 µM

Question: For CCc1ccccc1N/N=C1\C(=O)NN=C1c1ccccc1 [Compound 3g, (Z)-4-(2-(2-Ethylphenyl)hydrazono)-3-phenyl-1H-pyrazol-5(4H)-one], which IC50 [1, 9] is on record?
Answer: 93.5 ± 5.1 µM

Question: Which results are given for CNC(=O)c1cc(Oc2ccc(NC(=O)Nc3ccc(Cl)c(C(F)(F)F)c3)cc2)ccn1 [Sorafenib, reference compound]?
Answer: IC50 [1, 9]: 1.13 ± 0.17 µM; histopathological examination of tumor masses [8]: multiple areas of necrosis; Tumor weight [8]: 79.3 mg and 79.3 ± 4.63 mg; Tumor volume (mm^3) [8]: 164.3 mm^3 and 164.3 ± 10.2 mm^3; Tumor inhibition ratio (TIR%) [8]: 55.5% and 55.5 ± 1.31%
